Test results reported in PubChem BioAssay AID504477 (NMMLSC, 2011).
Active and inactive are the calls of the source.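 Rule for the calls: active = compounds whose self-toxic dose exceeds tenfold the dose that restores mitoxantrone killing of resistant cells; inactive = the rest.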

Tested on: Igrov ABCG2 cells + mitoxantrone, trypan blue viability, 3 d
Assay: chemosensitization of ABCG2-expressing resistant cells – Igrove cells, mitoxantrone, trypan blue, SAR set 2, SAR follow-up (AID 504477)
Procedure, shortened: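 system = ABCG2-expressing Igrove cells | input = 100,000 cells per mL | probe or stimulus = mitoxantrone selective agent at one fixed concentration | dosing = test compound concentration series across 3 logs, 1-100 µM | schedule = 3-day exposure of cells to test compound | technique = trypan blue counts by light microscopy | read-out basis = test compound concentration causing 50% loss of cell viability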

## COc1ccc(-c2cc3nc(-c4ccco4)cc(N4CCN(C(=O)c5ccoc5)CC4)n3n2)cc1
  CC50: > 100 µM

## COc1ccccc1-c1cc(N2CCN(C(=O)c3ccoc3)CC2)n2nc(-c3ccccc3)cc2n1
  CC50: > 7.62 µM (inactive)

## CC(=O)N1CCN(c2cc(-c3ccco3)nc3cc(-c4cccc(Cl)c4)nn23)CC1
  CC50: > 100 µM

## O=C(c1ccoc1)N1CCN(c2cc(-c3ccco3)nc3cc(-c4ccco4)nn23)CC1
  CC50: > 100 µM

## CC(=O)N1CCN(c2cc(-c3ccco3)nc3cc(-c4ccccc4)nn23)CC1
  CC50: > 100 µM

## COc1cccc(-c2cc3nc(-c4ccco4)cc(N4CCN(C(C)=O)CC4)n3n2)c1
  CC50: > 100 µM
